The record followed here is ChEMBL document CHEMBL1127627, “Synthesis and antitumor activity of a new class of pyrazolo[4,3-e]pyrrolo[1,2-a][1,4]diazepinone analogues of pyrrolo[1,4][2,1-c]benzodiazepines” (J Med Chem, 1994).

Several values for one entry are separate records, joined by “and”; a condition that tells them apart may be missing. Identical values can stand only once.

Experiment [1] relates to LoVo. In words: Tested in vitro for inhibition after 144 hr against human colon carcinoma LoVo/DX cell line resistant to Doxorubicin (DX). The class given is functional, cell-based. The method, boiled down: (§1)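 LoVo human colon carcinoma cells and their doxorubicin-resistant LoVo/DX subline were used in growth-inhibition studies. IC50 is the concentration inhibiting growth by 50% after 144 h exposure to compound, reported as the mean of repeated experiments ± standard deviation.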

The subject of experiment [2] is L1210. In words: Tested in vitro for inhibition after 48 hr exposure against murine leukemia cell line L1210 by experiment 1. The class given is functional, cell-based. The conditions noted are these: Mus musculus, L1210, 48 h. The method, boiled down: (§2)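 L1210 murine leukemia cells and their melphalan-resistant L1210/L-PAM subline were used in growth-inhibition studies. IC50 is the concentration inhibiting growth by 50% after 48 h exposure, given as the mean of repeated experiments ± standard deviation.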

Experiment [3] concerns L1210. The experiment is described as follows: Tested in vitro for inhibition after 48 hr exposure against murine leukemia cell line L1210 by experiment 2. The class given is functional, cell-based. The conditions noted are these: Mus musculus, L1210, 48 h. The method, boiled down: as §2
Experiment [4] deals with L1210. In words: Tested in vitro for inhibition after 48 hr exposure against murine leukemia cell line L1210/L-PAM resistant to melphalan (L-PAM) by experiment 1. The format is functional, cell-based. Conditions: Mus musculus, L1210, 48 h. The method, boiled down:
as §2

The test system of experiment [5] is LoVo. The experiment is described as follows: Tested in vitro for inhibition after 144 hr exposure against human colon carcinoma LoVo cell line. The format is functional, cell-based. The method, boiled down:
as §1

The nature of experiment [6]: Resistance index as the ratio of IC50 against L1210/L-PAM to that of L1210 cell lines. The format is functional. The method, boiled down:
(§3)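 Resistance index computed as IC50 in melphalan-resistant L1210/L-PAM murine leukemia cells divided by IC50 in parental L1210 cells. Each IC50 is the concentration inhibiting growth by 50% after 48 h exposure, from growth-inhibition studies.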

Experiment [7] is described as follows: Resistance index as the ratio of IC50 against LoVo/Dx to that of LoVo. The format is functional. The method, boiled down: (§4)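 Resistance index taken as IC50 in doxorubicin-resistant LoVo/DX human colon carcinoma cells over IC50 in parental LoVo cells. Each IC50 is the concentration giving 50% growth inhibition after 144 h exposure.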
For experiment [8], the system named is L1210. The experiment is described as follows: Tested in vitro for inhibition after 48 hr exposure against murine leukemia cell line L1210/L-PAM resistant to melphalan (L-PAM) by experiment 2. The format is functional, cell-based. Conditions: Mus musculus, L1210, 48 h. The method, boiled down: as §2
The subject of experiment [9] is L1210. The experiment is described as follows: Tested in vitro for inhibition after 48 hr exposure against murine leukemia cell line L1210. The class given is functional, cell-based. The conditions noted are these: Mus musculus, L1210, 48 h. The method, boiled down:
as §2

Experiment [10] concerns L1210. In words: Tested in vitro for inhibition after 48 hr exposure against murine leukemia cell line L1210/L-PAM resistant to melphalan (L-PAM). The format is functional, cell-based. The conditions noted are these: Mus musculus, L1210, 48 h. The method, boiled down: as §2
A short description of experiment [11]: Resistance index as the ratio of IC50 against L1210/L-PAM to that of L1210 cell lines. The format is functional.
The nature of experiment [12]: Resistance index as the ratio of IC50 against LoVo/Dx to that of LoVo. The format is functional. The method, boiled down:
as §4

The subject of experiment [13] is L1210. The experiment is described as follows: tested in vitro for inhibition after 48 hr exposure against murine leukemia cell line L1210/L-PAM resistant to melphalan (L-PAM by experiment 1. The class given is functional, cell-based. The conditions noted are these: Mus musculus, L1210, 48 h. The method, boiled down: as §2
Experiment [14] relates to L1210. The experiment is described as follows: tested in vitro for inhibition after 48 hr exposure against murine leukemia cell line L1210/L-PAM resistant to melphalan (L-PAM by experiment 2. The format is functional, cell-based. The conditions noted are these: Mus musculus, L1210, 48 h. The method, boiled down: as §2
In experiment [15] the test system is L1210. The experiment is described as follows: Tested in vitro for inhibition after 48 hr exposure against murine leukemia cell line L1210/L-PAM resistant to melphalan (L-PAM) by experiment 1. Conditions: Mus musculus, L1210, 48 h. The class given is functional, cell-based. The method, boiled down:
as §2

Experiment [16] relates to L1210. In words: Tested in vitro for inhibition after 48 hr exposure against murine leukemia cell line L1210/L-PAM resistant to melphalan (L-PAM) by experiment 2. Conditions: Mus musculus, L1210, 48 h. The format is functional, cell-based. The method, boiled down: as §2
Experiment [17] is described as follows: Resistance index as the ratio of IC50 against L1210/L-PAM to that of L1210 cell lines in experiment 2. The format is functional. The method, boiled down: as §3
Experiment [18] can be described thus: Resistance index as the ratio of IC50 against LoVo/Dx to that of LoVo in experiment 1. The format is functional. The method, boiled down:
as §4

For experiment [19], the system named is L1210. The experiment is described as follows: Tested in vitro for inhibition after 48 hr exposure against murine leukemia cell line L1210/L-PAM resistant to melphalan (L-PAM)by experiment 2. Conditions: Mus musculus, L1210, 48 h. The format is functional, cell-based. The method, boiled down:
as §2

Experiment [20] has as its system L1210. In words: Tested in vitro for inhibition after 48 hr exposure against murine leukemia cell line L1210/L-PAM resistant to melphalan (L-PAM)by experiment 1. The class given is functional, cell-based. Conditions: Mus musculus, L1210, 48 h. The method, boiled down:
as §2

Consider `Cc1c2c(nn1Cc1ccc(Cl)cc1)C(=O)N1CCC[C@H]1C=N2`, for which the 50% inhibitory concentration (IC50) is 11 µM with LoVo [1]; 0.5 µM in the experiment on L1210 [2]; 0.8 µM with L1210 [3]; 0.16 µM in the experiment on L1210 [4]; 37 µM in the experiment on LoVo [5]; 0.27 µM with L1210 [8]. For the same compound, the RI in experiment [6] is 2.8 and 3.1; in [7], 0.3.

For the compound `N[C@@H](Cc1ccc(N(CCCl)CCCl)cc1)C(=O)O`, the IC50 in the experiment with L1210 [9] was 15.3 µM; in the experiment on LoVo [1], 4.9 µM; with L1210 [10], 47 µM; in the experiment on LoVo [5] it was 4.09 µM. Further, the RI in experiment [11] came to 3.1; in experiment [12], 1.18.

With `CCn1nc(C)c2c1C(=O)N1CCC[C@H]1C=N2`, the half-inhibitory concentration (IC50) with LoVo [1] was more than 215 µM; in the experiment with L1210 [2] it was 40 µM; with L1210 [3], 69 µM; in the experiment on L1210 [4], 101 µM; in the experiment with LoVo [5], more than 215 µM; with L1210 [8], 125 µM. Also, the RI in [6] stood at 2.5.

In the case of `CC(C)c1c2c(nn1Cc1ccccc1)C(=O)N1CCC[C@H]1C=N2`, the IC50 amounted to 12 µM in the experiment with L1210 [9], 8 µM in the experiment on LoVo [1], 11 µM in the experiment on L1210 [10] and 30 µM with LoVo [5]. Moreover, the RI in [11] was 0.97; in experiment [12], 0.2.

For `Cc1nn(Cc2ccccc2)c2c1N=C[C@@H]1CCCN1C2=O`, the IC50 was 20 µM in the experiment on L1210 [9], 38 µM with LoVo [1] and 46 µM in the experiment on LoVo [5]. Besides, the RI in [12] came to 0.8.

For the compound `COC(=O)c1nn(C)c2c1N=C[C@@H]1CCCN1C2=O`, the IC50 in the experiment with L1210 [9] stood at 27 µM; in the experiment on LoVo [1] it was 60 µM; with LoVo [5], 54 µM. In experiment [12], the RI came out at 1.12.

With `COC(=O)c1c2c(nn1C)C(=O)N1CCC[C@H]1C=N2`, the IC50 in the experiment with L1210 [13] is 69 µM; in the experiment with L1210 [14] it was 62 µM; in the experiment on LoVo [1] it was more than 162 µM; in the experiment with L1210 [2], 31 µM; with L1210 [3], 41 µM; in the experiment with LoVo [5], more than 162 µM. The RI in experiment [6] is 2.2 and 1.5.

For `COc1cccc2c1C(=O)c1c(O)c3c(c(O)c1C2=O)C[C@@](O)(C(=O)CO)C[C@@H]3O[C@H]1C[C@H](N)[C@H](O)[C@H](C)O1` [DOXORUBICIN], the IC50 in the experiment with L1210 [9] came to 0.05 µM; in the experiment on LoVo [1] it was 7.6 µM; in the experiment with L1210 [10], 0.06 µM; with LoVo [5], 0.057 µM. In addition, the RI in experiment [12] was 133.

On to `Cc1nn(C)c2c1N=C[C@@H]1CCCN1C2=O`, for which the results for the half-maximal inhibitory concentration (IC50) in the experiment with L1210 [9], in the experiment on LoVo [1] and in the experiment with LoVo [5] were 22 µM, 39 µM and 42 µM, respectively. Moreover, in experiment [12], the RI came to 0.9.

With `C/C=C1/CC2C(OC)Nc3cc(OC)c(OC)cc3C(=O)N2C1` (stereo not drawn), the 50% inhibitory concentration (IC50) with L1210 [9] worked out at 0.012 µM; in the experiment on LoVo [1], 0.004 µM; in the experiment with L1210 [10], 0.015 µM; in the experiment with LoVo [5], 0.009 µM. In addition, the figures for the RI in [11] and in experiment [12] were 1.4 and 0.5, respectively.

In the experiment with L1210 [9], `COc1cc2c(cc1O)N=C[C@@H]1CCCN1C2=O` showed a 50% inhibitory concentration (IC50) of 0.38 µM.

Consider `Cc1ccc(Cn2nc3c(c2C)N=C[C@@H]2CCCN2C3=O)cc1C`, for which the IC50 with LoVo [1] was 6 µM; in the experiment with L1210 [2], 4 µM; in the experiment on L1210 [3], 5 µM; in the experiment with L1210 [4], 8 µM; in the experiment on LoVo [5], 40 µM; in the experiment with L1210 [8], 4 µM. Further, the RI in experiment [7] was determined as 0.2.

As to `CCn1nc2c(c1C)N=C[C@@H]1CCCN1C2=O`, the IC50 in the experiment with LoVo [1] stood at 6 µM; in the experiment with L1210 [2] it was 7 µM; with L1210 [3], 6 µM; in the experiment with L1210 [15], 6 µM; in the experiment with L1210 [16] it was 13 µM; with LoVo [5], 15 µM. The RI in [17] was 0.9 and 2; in experiment [18] it was 0.4.

As to `Cc1c2c(nn1Cc1ccccc1)C(=O)N1CCC[C@H]1C=N2`, the IC50 in the experiment on L1210 [9] was 3 µM; in the experiment with LoVo [1] it was 25 µM; with LoVo [5], 54 µM. Further, the RI in [12] was 0.5.

For the compound `COc1ccc(Cn2nc3c(c2C)N=C[C@@H]2CCCN2C3=O)cc1`, the IC50 with LoVo [1] was 32 µM; with L1210 [2], 19 µM; with L1210 [3] it was 11 µM; in the experiment on L1210 [19] it was 6 µM; in the experiment with LoVo [5], 48.4 µM; in the experiment with L1210 [20], 3 µM. Moreover, the RI in [7] turned out to be 0.7.

Take `Cc1c2c(nn1C)C(=O)N1CCC[C@H]1C=N2`: the IC50 with L1210 [9] stood at 8 µM; in the experiment with LoVo [1] it was 32 µM; with LoVo [5], 27 µM. In addition, the RI in experiment [12] was 1.2.

The term IC50 denotes the concentration that inhibits the measured activity by half. A higher IC50 goes with a need for much substance.
